CSC inhib = blocks cancer stem cells | cancer stem cell-like cells viability, luminescence | inhibition, % at 7.5 µM | 300,000 compounds, 1.1% hits; in the data active = inhibition above about 75%; inconclusive = no clear call, values can overlap the other calls; tested in HMLE shEcad cells
Mdm2-MdmX inh = inhibitors of human Mdm2/MdmX interaction | O15151+Q00987 | inhibition, % at 8 µM | 330,000 compounds, 3% hits | SaOS-2 split-luciferase Mdm2/MdmX complementation, luminescence;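 active = inhibition of at least 50% at 8 µM in the primary screen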
T cruzi repl = blocks replication of Trypanosoma cruzi. T. cruzi beta-gal in NIH3T3, luminescence, 90 h. 300,000 compounds, 1.4% hits. inhibition, % (test concentration not listed);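 active = mean inhibition across valid replicates above about 55%, limit read from the data; inconclusive = mean below that limit but half or more replicates reach it; inactive = mean below it, under half of replicates reach it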;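 also: signal also drops with host cell toxicity which is not excluded here; 0% = plate median of DMSO wells and 100% = zero luminescence signal; higher percent means less beta-gal luminescence so fewer parasites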
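Test system: β-gal T. cruzi (Tulahuen C4) inside NIH/3T3 cells / Quantity: 5,000 cells/well / Measured by: luminescence from GalScreen with 0.05% NP40, read after 60 min / Medium: DMEM plus 2% FBS / Measure: parasite load inhibition, % / Reagent: Tulahuen C4 trypomastigotes, 5000/well / Schedule: co-culture of at least 90 h after 3 h attachment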
Calb FLC = affects C. albicans growth with fluconazole | AID 1979 | 300,000 compounds, 0.57% hits | growth inhibition, % (no concentration beside the values) | C. albicans CaCi-2 (fluconazole-resistant clinical isolate) + fluconazole, Alamar Blue growth, 48 h;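 active = growth inhibition above about 58% in most replicates, limit read from the data, passing the limit was not always enough; inconclusive = exactly half the replicates above a set limit; inactive = most replicates below a set limit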;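 also: all wells also contain fluconazole at 8 µg/ml as a sub-toxic cotreatment; 0% = median of DMSO wells and 100% = median of geldanamycin control wells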
SKKanGAS inh = SKKanGAS growth inhibition | AID 1662 | S. pyogenes SKKanGAS, kanamycin growth, BacTiter-Glo, 6 h | 300,000 compounds, 1.3% hits | inhibition, % at 7.5 µM;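 active = mean replicate score, as percent of positive control median, at least 50; inconclusive = mean below 50 but one replicate at or above 50; inactive = mean and every replicate below 50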;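 also: strain carries kanamycin resistance gene driven by streptokinase promoter and grows in 40 µg/ml kanamycin; loss of luminescence reflects streptokinase promoter inhibition or plain growth inhibition; 0% = median of DMSO wells and 100% = positive control at its reference dose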
Beta cell apopt = blocks beta cell apoptosis; INS-1E cytokine-induced death, ATP luminescence, 48 h; percent of positive-control rescue, neutral wells zero; protection from apoptosis, % (no concentration beside the values); 300,000 compounds, 0.8% hits; AID 435005;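 active = Every replicate reaches about 75%, or at least half do and their mean reaches it too, limit read from the data; inconclusive = At least half of replicates reach the limit but their mean does not; inactive = Under half of replicates reach the limit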;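 also: 0% = cytokine-treated negative control wells and 100% = positive control rescue; higher means more ATP so stronger rescue from cytokine killing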
Mdm2 MdmX conf = confirmation of human Mdm2/MdmX interaction inhibitors; shares compounds with Mdm2-MdmX inh; Mdm2-MdmX binding, luminescent assay; inhibition, % at 8 µM; 10,000 compounds, 55% hits; in the data active = inhibition above about 40%
FLuc counter = full-length luciferase inhibition in Mdm2/MdmX counter-screen; shares compounds with Mdm2-MdmX inh; SaOS-2 full-length luciferase counterscreen, luminescence; inhibition, % at 8 µM; 6,200 compounds, 77% hits; AID 504607;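 active = mean inhibition at 8 µM reaching about 37%, which flags the compound as non-specific, limit read from the data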;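 also: p53-null SaOS-2 cells with luciferase driven by a doxycycline-inducible promoter; compound on cells about two nights before reading with doxycycline added after day one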
The depositor's hits bear a star; ? = inconclusive; nt = no result shown; ! = not confirmed by another sample. This is a sample that favours compounds with a hit; in the whole collection about 5.7% have one here.

SMILES	CSC inhib	Mdm2-MdmX inh	T cruzi repl	Calb FLC	SKKanGAS inh	Beta cell apopt	Mdm2 MdmX conf	FLuc counter
Cc1cc(NC(=O)CSc2nc(=O)n(CCCN(C)C)c3c2CCCC3)no1	-18	25	-11	0	-3	-12	nt	nt
Cc1cc(C)c[n+](-c2[nH]c(=O)sc2/C=N/N=C(\N)[S-])c1	12	2	-10	3	9	0	nt	nt
CC(C)C1N(C(=O)CN2CCCCC2)CCN1S(=O)(=O)c1ccccc1 (stereo not given)	-6	-35	-3	-7	3	-4	nt	nt
CCOc1cc(NC(=O)CCl)c(OCC)cc1NC(=O)CCl	-3	96*	17	3	1	-3	80*	60*
CCOc1ccc(C(=O)Nc2c(C(N)=O)oc3ccccc23)cc1	nt	4	-1	-3	-14	-1	nt	nt
COc1ccc(CN2C(=O)CC(C(=O)NCCc3ccc(S(N)(=O)=O)cc3)SC2=Nc2ccccc2)cc1 (stereo not given)	6	-10	14	-4	12	3	nt	nt
Cc1c(N=C2N=C(NC(=O)c3cccs3)c3ccccc32)c(=O)n(-c2ccccc2)n1C	28	78*	27	1	21	20	13	nt
O=C1CC(c2cccc(Cl)c2)c2cc3c(cc2N1)CCC3 (stereo not given)	nt	54*	-8	10	-6	nt	58*	64*
Cn1c(SCC(=O)Nc2cc(Cl)cc(Cl)c2)nnc1-c1ccc2nonc2c1	-2	71*	17	-1	10	-8	14	nt
CCN(CC)CCSc1nc2ccccc2c(=S)n1-c1ccccc1	19	51*	64*	7	-7	16	34	94*
O=C(NCc1nc2ccccc2[nH]1)C1=C[C@@H](C2CCCCC2)C[C@@H](OCCCCO)O1	-3	-2	13	-5	-5	4	nt	nt
CC(C)N1CCc2c(sc(NC(=O)c3ccc(S(=O)(=O)N4CCc5ccccc54)cc3)c2C(N)=O)C1	113*	100*	37	25	7	3	30	nt
COc1ccc(N2CCN(C(=O)COC(=O)COc3cccc(C(F)(F)F)c3)CC2)cc1	nt	22	nt	nt	nt	-1	nt	nt
CCSc1nnc(NC(=O)CCC2CCCCC2)s1	-8	33	1	1	6	3	nt	nt
COc1ccc(/C=C/C(=O)c2ccc([N+](=O)[O-])o2)cc1	?	100*	-2	-1	30	127*	68*	42*
CCCCCC(=O)Nc1ccc2oc(-c3cncc(Br)c3)nc2c1	-7	58*	-10	4	2	-3	-9	nt
O=c1[nH]nc(Sc2ncnc3sccc23)n1CCc1ccccc1	6	85*	-5	2	4	-6	43*	8
O=C(CCN1C(=O)/C(=C/c2ccccc2F)SC1=S)NCCCn1ccnc1	12	0	-9	-3	1	nt	nt	nt
O=C(NC(=S)Nc1ccc(NC(=O)c2cccs2)cc1)c1cc2ccccc2o1	23	52*	3	-7	-7	6	30	nt
CC1(C)C=Cc2c(c3c(c4c(=O)c(-c5ccc(O)cc5)coc24)OC(C)(C)CC3)O1	100*	75*	53	8	43	5	31	nt
CCCCCn1c(=N)n(CC(O)COc2ccccc2OC)c2ccccc21 (stereo not given)	4	61*!	26	1	-6	21	28	nt
Cc1cccc(OCCCC(=O)NNC(=O)c2ccccn2)c1	nt	64*	nt	nt	nt	6	52*	41*
CCC(=O)N1CCN(c2ccc(NC(=O)c3cc4ccccc4o3)cc2Cl)CC1	34	82*	5	67	20	32	25	nt
COC(=O)c1ccc2c(=O)n(CCCCCC(=O)N3CCN(c4ccc(F)cc4)CC3)c(=O)[nH]c2c1	-5	67*	10	-11	19	-3	35	nt
COc1ccc(-c2cc(=O)oc3c(C)c(OC(=O)c4cccs4)ccc23)cc1	13	85*	-10	nt	nt	9	47*	33
SMILES	CSC inhib	Mdm2-MdmX inh	T cruzi repl	Calb FLC	SKKanGAS inh	Beta cell apopt	Mdm2 MdmX conf	FLuc counter
O=C(Nc1ccc(S(=O)(=O)NC2=NCCCCC2)cc1)c1cc(F)c(F)cc1Cl	nt	15	nt	nt	nt	nt	nt	nt
Cc1c(C2(O)CCCCC2)[nH]c2cc(C(F)(F)F)ccc12	?	-2	nt	nt	nt	15	nt	nt
CCNC(=S)N(CCc1ccccc1C)Cc1cc2cc(OC)c(OC)cc2[nH]c1=O	15	14	41	-3	4	-6	nt	nt
CC(C)c1ccc(N(CC(=O)NCc2ccco2)C(=O)CCC(=O)Nc2ccccn2)cc1	-13	11	-7	26	0	-3	nt	nt
COc1ccc(C2C(C(=O)c3cccs3)=C(O)C(=O)N2CCN2CCOCC2)c(OC)c1 (stereo not given)	-3	11	0	8	-3	nt	nt	nt
O=C(Nc1nc(-c2ccccc2)cs1)C1CCCN(S(=O)(=O)c2ccccc2)C1 (stereo not given)	nt	78*	61*	-2	12	nt	65*	79*
CCCn1c(N)c(Sc2ccc(C)cc2)c(=O)n(CCC)c1=O	-14	15	-8	-28	10	-5	nt	nt
O=C1C(SCCO)=C(SCCO)C(=O)c2ccccc21	102*	82*	nt	nt	nt	99*	75*	21
CSc1nnc2c3ccccc3n(CCc3ccccc3)c2n1	53	82*	35	1	8	7	90*	42*
CSc1nc2ccc(NC(=O)c3ccc(F)c(F)c3)cc2s1	-5	-130	-12	35	4	nt	nt	nt
C=CSc1sc(Cl)c(N2CCOCC2)c1[N+](=O)[O-]	-4	38	-12	-1	-3	5	nt	nt
CCN(CCn1cccn1)Cc1c(C(=O)N2C[C@@H](C)O[C@@H](C)C2)nc2ccc(Cl)cn12	8	11	-7	-3	4	1	nt	nt
O=C(O)CCC(=O)Nc1ccc2c(c1)Cc1cc(NC(=O)CCC(=O)O)ccc1-2	1	11	-8	-6	4	0	nt	nt
CC(C)(C)c1nc(SCC(=O)Nc2nc3c(s2)CCCC3)c2ccccc2n1	119*	98*	59*	-7	19	24	93*	54*
Cc1cc(N2CCN(C)CC2)ccc1NC(=O)c1cccc(S(=O)(=O)N2CCc3ccccc3C2)c1	54	96*	75*	-11	6	5	36	73*
